Results on 13 compounds are retold here after ChEMBL document CHEMBL1122346, “Antihypertensive activity of 6-arylpyrido[2,3-d]pyrimidin-7-amine derivatives. 2. 7-Acyl amide analogues” (J Med Chem, 1983).

For series [1], the species on record is Rattus norvegicus. As to the kind of experiment: Maximum percent decrease in blood pressure in SHR ( hour post dose in parentheses). The series is classed as functional.
For series [2], the system named is Rattus norvegicus. As to the kind of experiment: Antihypertensive activity rating in conscious SHR after 2 hr post dose at 10 mg/kg (po); Range 10-20%. It counts as functional.
The test system of series [3] is Rattus norvegicus. As to the kind of experiment: Antihypertensive activity rating in conscious SHR after 18 hr post dose at 50 mg/kg (po). The series is classed as functional.
Series [4] deals with Rattus norvegicus. As to the kind of experiment: Antihypertensive activity rating in conscious SHR after 10 hr post dose at 10 mg/kg (po); Range 10-20%. The series is classed as functional.
Series [5] relates to Rattus norvegicus. As to the kind of experiment: Antihypertensive activity rating in conscious SHR after 10 hr post dose at 50 mg/kg (po). The series is classed as functional.
Series [6] relates to Rattus norvegicus. As to the kind of experiment: Antihypertensive activity rating in conscious SHR after 24 h post dose at 10 mg/kg (po); Range 10-20%. It counts as functional.
Series [7] has as its system Rattus norvegicus. As to the kind of experiment: Antihypertensive activity rating in conscious SHR after 2 hr post dose at 50 mg/kg (po); Range 20-30%. The series is classed as functional.
In series [8] the test system is Rattus norvegicus. As to the kind of experiment: Antihypertensive activity rating in conscious SHR after 18 hr post dose at 50 mg/kg (po); Range 20-30%. It counts as functional.
Series [9] deals with Rattus norvegicus. As to the kind of experiment: Antihypertensive activity rating in conscious SHR after 2 hr post dose at 50 mg/kg (po); Range 10-20%. It counts as functional.
Series [10] concerns Rattus norvegicus. As to the kind of experiment: Antihypertensive activity in conscious spontaneously hypertensive rats 10 hr following 50 mg/kg p.o.; Range 10-20%. It counts as functional. The conditions noted are these: route oral.
The test system of series [11] is Rattus norvegicus. As to the kind of experiment: Antihypertensive activity rating in conscious SHR after 10 hr post dose at 50 mg/kg (po); Range 20-30%. The series is classed as functional.
Series [12] deals with Rattus norvegicus. As to the kind of experiment: Antihypertensive activity rating in conscious SHR after 10 hr post dose at 10 mg/kg (po); Range 20-30%. It counts as functional.
In series [13] the test system is Rattus norvegicus. As to the kind of experiment: Antihypertensive activity rating in conscious SHR after 24 h post dose at 10 mg/kg (po); 0=No significant reduction. The series is classed as functional.
Series [14] relates to Rattus norvegicus. As to the kind of experiment: Antihypertensive activity rating in conscious SHR after 24-72 hr post dose at 10 mg/kg (po); Range 10-20%. It counts as functional.
Series [15] relates to Rattus norvegicus. As to the kind of experiment: Antihypertensive activity rating in conscious SHR after 24 h post dose at 50 mg/kg (po); Range 20-30%. It counts as functional.
A short description of series [16]: Half-life measured in 0.1 N HCl; Stable. It counts as ADME. The note with it: buffer. Summed up: (§1)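 Hydrolytic stability was tested at room temperature on solutions of ca. 0.001-0.002%. Media were 0.1 N HCl (pH ~1.5), 50% MeOH/pH 7 phosphate buffer (pH ~8.0), and 50% MeOH/0.05 N aqueous NaOH (pH ~12.2). Changes in the UV spectrum were followed over 2 weeks.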

The nature of series [17]: Half-life measured in 1:1 ratio of MeOH and phosphate buffer at pH 7; Stable. The series is classed as ADME. Summed up:
as §1

Series [18] is described as follows: pKa value, measured in 67% of DMF. The series is classed as physicochemical. The note with it: 67% DMF. Summed up:
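Dissociation constants were found by potentiometric titration in 67% N,N-dimethylformamide/water.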

Series [19] has as its system Rattus norvegicus. As to the kind of experiment: Antihypertensive activity in conscious spontaneously hypertensive rats 24 hr following 50 mg/kg p.o.; No significant reduction. The series is classed as functional. The note with it: route oral.
The test system of series [20] is Rattus norvegicus. As to the kind of experiment: Antihypertensive activity in conscious spontaneously hypertensive rats 2 hr following 50 mg/kg p.o.; No significant reduction. It counts as functional. The conditions noted are these: route oral.
For series [21], the system named is Rattus norvegicus. As to the kind of experiment: Antihypertensive activity in conscious spontaneously hypertensive rats 10 hr following 50 mg/kg p.o.; No significant reduction. It counts as functional. The note with it: route oral.
The nature of series [22]: Half-life measured in 1:1 ratio of MeOH and 0.1 N NaOH. It counts as ADME. The note with it: 1:1 MeOH / 0.1 N NaOH. Summed up: as §1
Series [23] deals with Rattus norvegicus. As to the kind of experiment: Antihypertensive activity rating in conscious SHR after 2 hr post dose at 10 mg/kg (po); 0=No significant reduction. It counts as functional.
Series [24] has as its system Rattus norvegicus. As to the kind of experiment: Antihypertensive activity rating in conscious SHR after 10 hr post dose at 10 mg/kg (po); 0=No significant reduction. It counts as functional.
Series [25] can be described thus: Solubility, determined in 0.1 N HCl. The series is classed as physicochemical. The conditions noted are these: read-out: S. Summed up:
(§2)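 Dissolved compound was quantified by UV absorption. For the pH 7 value, the acidic solution was brought to pH 7 to give the unprotonated base, the precipitate was removed, and the supernatant was assayed again by UV.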

The subject of series [26] is Rattus norvegicus. As to the kind of experiment: Antihypertensive activity rating in conscious SHR after 24 hr post dose at 50 mg/kg (po); Range 10-20%. It counts as functional.
Series [27] is described as follows: Solubility, determined in phosphate buffer at pH 7. It counts as physicochemical. Summed up:
as §2

A short description of series [28]: pKa value, measured in 67% DMF/water.
Series [29] in a line: Half-life measured in 0.1 N HCl. The series is classed as ADME. Summed up:
as §1

Series [30] concerns Rattus norvegicus. As to the kind of experiment: Antihypertensive activity rating in conscious SHR after 2 hr post dose at 10 mg/kg (po); Range 20-30%. The series is classed as functional.

≈ marks a conversion by molar mass, not a printed value. Where “and” joins values, the source holds several entries; their conditions need not be identical. Equal values may be shown once.

For the compound `Cc1ncc2cc(-c3c(Cl)cccc3Cl)c(NC=O)nc2n1`, the Decrease in the series listed under Rattus norvegicus [1] is reported as 33%. The Activity rating is listed as 10% in the series on Rattus norvegicus [2]; more than 30% with Rattus norvegicus [3]; 10% in the series with Rattus norvegicus [4]; more than 30% with Rattus norvegicus [5]; 10% in the series with Rattus norvegicus [6]; 20% with Rattus norvegicus [7].

For the compound `CNc1nc2nc(C)ncc2cc1-c1c(Cl)cccc1Cl`, the Decrease in the series filed under Rattus norvegicus [1] came out at 21%. Also, the Activity rating in the series on Rattus norvegicus [8] turned out to be 20%; in the series on Rattus norvegicus [9], 10%; in the series with Rattus norvegicus [10], 10%.

Consider `Cc1ncc2cc(-c3c(Cl)cccc3Cl)c(NC(=O)C(F)(F)F)nc2n1`, for which the Activity rating in the series on Rattus norvegicus [11], with Rattus norvegicus [8] and with Rattus norvegicus [7] was 20% each time. Also, the Decrease in the series filed under Rattus norvegicus [1] worked out at 23%.

As for `Cc1ncc2cc(-c3c(Cl)cccc3Cl)c(NC(=O)CCl)nc2n1`, the Decrease in the series filed under Rattus norvegicus [1] is listed as 24%. Also, the Activity rating in the series on Rattus norvegicus [12] turned out to be 20%; in the series on Rattus norvegicus [2], 10%; with Rattus norvegicus [13], 0%.

In the case of `Cc1ncc2cc(-c3c(Cl)cccc3Cl)c(NC(=O)c3ccncc3)nc2n1`, the Decrease in the series listed under Rattus norvegicus [1] worked out at 18%. Besides, the Activity rating in the series on Rattus norvegicus [2], in the series with Rattus norvegicus [4] and in the series with Rattus norvegicus [6] was 10% throughout.

On to `Cc1ncc2cc(-c3c(Cl)cccc3Cl)c(NC(=O)c3ccccn3)nc2n1`, for which the Activity rating worked out at 20% with Rattus norvegicus [11]; 10% in the series on Rattus norvegicus [14]; 10% with Rattus norvegicus [4]; 20% in the series with Rattus norvegicus [15]; 10% with Rattus norvegicus [9]. Besides, the Decrease in the series listed under Rattus norvegicus [1] amounted to 29%.

On to `CC(=O)N(C)c1nc2nc(C)ncc2cc1-c1c(Cl)cccc1Cl`, for which the T1/2 result in series [16] and in series [17] was “Stable” throughout. Further, in series [18], the pKa (in general, the pH at which an ionisable group is half protonated) was 4.2. Moreover, the Activity rating with Rattus norvegicus [19], in the series with Rattus norvegicus [20] and in the series on Rattus norvegicus [21] was 0% in each case. The half-life (usually the time in which the quantity being followed falls by half) in series [22] was 1.6 h.

With `COCC(=O)Nc1nc2nc(C)ncc2cc1-c1c(Cl)cccc1Cl`, the Activity rating came to 20% with Rattus norvegicus [11]; 0% in the series with Rattus norvegicus [23]; 0% in the series on Rattus norvegicus [24]; 10% in the series on Rattus norvegicus [6]; 20% in the series with Rattus norvegicus [15]; 20% in the series on Rattus norvegicus [7]. Also, in the series listed under Rattus norvegicus [1], the Decrease came to 29%.

Take `NNc1nncc2ccccc12` [HYDRALAZINE]: the Decrease in the series listed under Rattus norvegicus [1] was 51% and 27%. Besides, the values for the Activity rating in the series with Rattus norvegicus [12] and with Rattus norvegicus [6] were 20% and 10%, respectively.

For `COC(=O)Nc1nc2nc(C)ncc2cc1-c1c(Cl)cccc1Cl`, the solubility in [25] was found to be 14600 µg/mL (≈ 40.2 mM); in series [27], 280 µg/mL (≈ 0.771 mM). Further, the T1/2 entry in series [16] and in series [17] was “Stable” in each case. For the same compound, the Decrease in the series filed under Rattus norvegicus [1] was determined as 29%. In addition, the pKa amounted to 4.2 in series [18] and 11.3 in [28]. Besides, the Activity rating in the series on Rattus norvegicus [14], in the series on Rattus norvegicus [26], in the series on Rattus norvegicus [4] and with Rattus norvegicus [9] was 10% throughout. The half-life in series [22] was 6 h.

As to `CC(=O)/N=c1/c(-c2c(Cl)cccc2Cl)cc2cnc(C)nc2n1C`, the T1/2 result in series [17] is recorded as “Stable”. The Decrease in the series filed under Rattus norvegicus [1] is listed as 17%. This compound also had a pKa in [18] of 2.5. Moreover, the Activity rating in the series with Rattus norvegicus [26] is on record as 10%; with Rattus norvegicus [9], 10%; with Rattus norvegicus [21], 0%. The half-life is 3.4 h in series [29] and 8.8 h in series [22].

Consider `CC(=O)Nc1ncc2cc(-c3c(Cl)cccc3Cl)c(NC(C)=O)nc2n1`, for which the Activity rating was 20% with Rattus norvegicus [11], more than 30% in the series with Rattus norvegicus [3] and 0% in the series on Rattus norvegicus [20]. Besides, the Decrease in the series filed under Rattus norvegicus [1] amounted to 32%.

As to `Cc1ncc2cc(-c3c(Cl)cccc3Cl)c(NC(=O)c3ccoc3)nc2n1`, the Decrease in the series filed under Rattus norvegicus [1] stood at 28%. The results for the Activity rating with Rattus norvegicus [12], with Rattus norvegicus [6] and in the series with Rattus norvegicus [30] were 20%, 10% and 20%, respectively.
